This is a sample that favours compounds with a hit; in the whole collection about 1.1% have one here.
Diaph inh CS = diaphorase inhibitors and chemical oxidizers, primary screen, counter-screen for diaphorase-coupled primary assays, biochemical, uHTS, resorufin fluorescence; inhibition, % at 20 µM; 190,000 tested, 0.69% active; diaphorase resazurin-to-resorufin fluorescence, NADH, 16 min; bacterial (C. kluyveri) enzyme, not human; AID 1217, 2008;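 active = primary screen inhibition at 20 µM above a set limit, cut at about 50% in these data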;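 note: plate controls were DMSO with full reaction for no effect and wells lacking NADH for full effect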
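controls = No-NADH positive control and DMSO neutral control | system = Clostridium kluyveri diaphorase enzyme | timing = reaction incubation of 16 min at room temperature | signal = resorufin fluorescence 544/590 nm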
G6PDH counter = L. mesenteroides G6PDH inhibitors, counter-screen for G6PDH-coupled screening assays, biochemical, Leuconostoc mesenteroides enzyme. Purified L. mesenteroides G6PDH, diaphorase/resazurin coupled fluorescence, 45 min. glucose-6-phosphate dehydrogenase [Leuconostoc mesenteroides]. inhibition, % at 5 µM. 200,000 tested, 0.12% active; in the data active = inhibition above about 50%
PMI act satM6P = human PMI activators, high substrate, primary screen, biochemical, fluorescence intensity, near-saturating mannose 6-phosphate; coupled PMI enzyme assay, resazurin fluorescence, 20 min; stronger effect = higher value; 1 = untreated enzyme, 0 = substrate-free blank; activation factor at 20 µM; 190,000 tested, 0.34% active;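 active = activation factor of 2 or more at 20 µM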
Target sequence (P34949 whole entry, looked up): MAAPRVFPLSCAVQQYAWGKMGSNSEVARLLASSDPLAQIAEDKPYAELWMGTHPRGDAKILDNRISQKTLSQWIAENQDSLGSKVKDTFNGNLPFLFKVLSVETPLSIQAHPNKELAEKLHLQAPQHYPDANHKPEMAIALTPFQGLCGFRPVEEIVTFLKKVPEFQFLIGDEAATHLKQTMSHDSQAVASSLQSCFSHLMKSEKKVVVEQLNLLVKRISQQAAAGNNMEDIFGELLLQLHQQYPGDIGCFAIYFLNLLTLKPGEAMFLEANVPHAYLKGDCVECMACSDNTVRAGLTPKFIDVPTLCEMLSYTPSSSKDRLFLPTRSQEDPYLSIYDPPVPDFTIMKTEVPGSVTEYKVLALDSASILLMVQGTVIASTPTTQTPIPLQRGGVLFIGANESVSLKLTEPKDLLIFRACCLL
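Test system: human PMI in coupled enzyme assay; Input: PMI at 15 ng/mL final; Medium: HEPES buffer, pH 7.4; Schedule: 20 min incubation at room temperature; Technique: resorufin fluorescence at Ex 544/Em 590 nm; Compound: 20 µM single dose; Probe or stimulus: Near-saturating mannose-6-phosphate, 1.0 mM.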
PMI activator = activators of human PMI, primary screen, biochemical, fluorescence intensity, near-Km mannose 6-phosphate | Mannose-6-phosphate isomerase (Homo sapiens), P34949 | purified human PMI, coupled resazurin fluorescence, 20 min; stronger effect = higher value; 1 = vehicle control, 0 substrate-free wells | activation factor at 20 µM | 190,000 tested, 0.005% active;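 active = activation factor of 2 or more at 20 µM, relative to plate controls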
Diaphorase act = compounds boosting diaphorase resazurin reduction – biochemical, uHTS, resorufin fluorescence, counter-screen for diaphorase-coupled primary assays, primary screen | Diaphorase/resazurin coupled assay, 16 min; stronger effect = higher value; 1 = vehicle wells, 0 = NADH-free wells | activation factor at 20 µM | 190,000 tested, 0.005% active | AID 1229, 2008;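 active = diaphorase activity raised at least twofold by the compound at 20 µM; inactive = activation factor below 2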
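Test system: Clostridium kluyveri diaphorase, purified enzyme. Buffer or medium: 50 mM HEPES pH 7.4 buffer plus MgCl2 and Tween 20. Also added: 0.114 mM NADH and 0.1 mM resazurin, final amounts. Dosing: compound 20 µM once, DMSO 1%. Schedule: 16 min enzyme reaction, ambient temperature. Detection: fluorescence of resorufin, 544 nm excitation, 590 nm emission.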
* hit, by the source's call.

SMILES	Diaph inh CS	G6PDH counter	PMI act satM6P	PMI activator	Diaphorase act
CCn1c(C)c(C(C)=O)c(N2CCN(c3ccccn3)CC2)nc1=S	62*	2	1	1	0.4
CC(C)OP(=O)(OC(C)C)C1(O)C(=O)Nc2ccccc21 (centres undefined)	14	7	0.9	1	0.9
CN1C(=O)C(Cl)(Cl)C(=O)c2ccccc21	76*	25	0.3	0.2	0.2
O=C(O)c1c2c(nc3ccccc13)/C(=C/c1ccc(O)cc1)CC2	69*	1	1	1.2	0.3
Cc1ccc2c(c1)c(N=Nc1cccc(C(=O)O)c1)c(O)n2C	59*	7	1.1	1.2	0.4
COc1cc([N+](=O)[O-])cc(/C=N/NC(=O)C(C)Nc2cccc3ccccc23)c1O (centres undefined)	70*	-16	0.7	1	0.3
O=C(CSc1nnc(CCCN2C(=O)c3cccc4cccc(c34)C2=O)n1-c1ccccc1)NCCCO	44	-2	0.9	0.8	0.6
C#CCOCCOCCOCCNc1nc(N2CCN(C(=O)[C@H](CCC(=O)O)n3cc(C(N)Cc4ccc(O)cc4)nn3)CC2)nc(N2CCN(C(=O)[C@H](CCC(=O)O)n3cc(C(N)CC(C)C)nn3)CC2)n1 (some centres undefined)	57*	12	1.2	0.9	0.4
Cc1nnn(-c2nonc2N)c1C(=O)NNC(=O)c1ccc(Cl)c(Cl)c1	15	12	0.9	1	0.9
Cc1ccc([N+](=O)[O-])c2cccnc12	6	4	0.9	1.1	0.9
Nc1nonc1-c1nc2ccccc2n1CC(=O)N/N=C/c1ccc(-c2cccc(C(=O)O)c2)o1	52*	-6	1.2	1.1	0.5
CC(=Nc1ccccc1)Nc1ccccc1	5	-2	1	1	0.9
C1CN(c2nc3nonc3nc2N2C[C@H]3CC[C@H]2C3)CCS1	4	13	1.1	1.1	1
Nc1cc2nc[nH]c2cc1N	61*	10	0.3	0.3	0.4
CC(C)C1Nc2ccc(C(=O)O)cc2C2C=CCC21 (centres undefined)	42	24	1.1	1.3	0.6
CC1(c2ccccc2)NC(=S)N2C1NC(=S)N2c1ccccc1 (centres undefined)	5	4	1.2	1.1	1
Cc1cc(=S)cc(C)n1CCCO	11	-3	2*	1.4	0.9
CSCc1cc(N2CCOCC2)nc(SCc2ccc(Cl)c(Cl)c2)n1	25	10	2*	1.2	0.7
CCOC(=O)C1CCN(C(=O)c2c(C)oc3c2C(=O)c2ccccc2C3=O)CC1	11	60*	0.4	1	0.9
Cn1cnnc1SCC(=O)Nc1ccc(OC(F)F)cc1	0	8	1.1	1.1	1
COc1ccc(-c2n[nH]c(=S)n2/N=C/C=C\c2ccccc2OC)cc1	26	-20	0.9	0.7	0.7
C/C(=N\Nc1ccccc1)c1c(O)cc(C)oc1=O	8	4	2.6*	1.9	0.9
Cc1ccc(NC(=S)Nc2cccc3cnccc23)cc1C	39	56*	1.3	1	0.6
Cc1cc(=O)[nH]c(N=N/C(=N/Nc2ccccc2C)c2ccccc2)n1	5	5	1.8	1.5	0.9
CCOC(=O)C1=C(C)NC(SC)=NC1c1ccc(OC)cc1 (centres undefined)	9	4	2.3*	1.5	0.9
SMILES	Diaph inh CS	G6PDH counter	PMI act satM6P	PMI activator	Diaphorase act
O=C(CN1CCN(c2ccc(Cl)cc2)CC1)NCc1ccccc1	86*	2	1.1	1	0.1
CCOC(=O)C1(C)/C(=N/Nc2ccccc2)C(=O)C(=O)N1c1ccccc1 (centres undefined)	20	12	2.1*	1.7	0.8
O=C(Nc1cccc(F)c1)N1CCCC(CNS(=O)(=O)Cc2ccccc2)C1 (centres undefined)	15	22	0.9	0.8	0.8
Cc1cc(=O)[nH]c(N=N/C(=N/Nc2ccc(O)cc2)c2ccccc2)n1	-1	18	2.3*	1.9	1
CCN(CC)S(=O)(=O)c1ccc(NS(=O)(=O)CC23CCC(CC2=O)C3(C)C)cc1 (centres undefined)	13	19	1	0.9	0.9
O=C(CN1C(=O)NC2(CCSC2)C1=O)N1CCN(c2ccc(F)cc2)CC1 (centres undefined)	14	0	2.1*	1.6	0.9
Cc1ccc(S(=O)(=O)NC(=O)CSc2nc3ccccc3s2)cc1	10	2	1	0.9	0.9
Cc1ccccc1C(=O)/C(C#N)=N/Nc1c(C)n(C)n(-c2ccccc2)c1=O	16	-4	1.9	1.3	0.8
O=C1CC(c2ccccc2)Sc2nc3ccccc3n21 (centres undefined)	14	-2	1	1	0.9
CCOC(=O)COc1ccc2c(C#N)c3ccccn3c2c1	49	44	0.3	0.6	0.5
COc1ccc(-n2c(NC(=O)c3ccco3)c(C#N)c3nc4ccccc4nc32)cc1	70*	42	0.3	0.4	0.3
COc1ccc(-n2c3c(cc(C(=O)NNc4ccccc4C)c2=O)C(=O)CC(C)(C)C3)cc1	6	5	2*	1.9	0.9
Cc1sc2ncn(CC(=O)NCCCC(=O)N3CCN(Cc4ccc5c(c4)OCO5)CC3)c(=O)c2c1C	12	5	0.9	1	0.9
C/C(=N\Nc1ccc(F)cc1F)c1ccccc1O	9	-1	2.3*	1.7	0.9
CCOc1c(OC(C)=O)ccc(/C=C2\N=C(SCC)SC2=O)c1[N+](=O)[O-]	18	0	0.8	0.8	0.8
COc1cc(NC(=O)CN(C)S(=O)(=O)c2ccc(C)cc2)cc(OC)c1	5	5	1	0.9	0.9
O=C(/C=C/Nc1ccc(Oc2ccccc2)cc1)c1ccco1	28	15	0.9	0.8	0.7
Cc1nc2ccccc2n1CCc1nc2c3ccccc3nc(=S)n2[nH]1	89*	-1	1	1	0.1
COc1ccccc1/C=C\C=N\n1c(-c2ccc(Cl)cc2)n[nH]c1=S	12	7	0.9	0.9	0.9
C/C(=N\Nc1ccc(Cl)c(C(=O)O)c1)c1ccc2c(c1)OCO2	-13	9	2.8*	1.9	1.1
CCOC(=O)c1c(/N=C/N(C)C)sc(C)c1C	8	0	1.1	1	0.9
COc1ccc(Br)cc1C(=O)Nc1ccc(O)cc1	13	15	0.9	0.9	0.9
CC(=O)N1CCC2(CC1)NC(=O)N(c1ccccc1)N2	22	11	2.4*	1.6	0.8
Nc1nc(=S)[nH]c2c1C1(CCCCC1)Cc1ccccc1-2	53*	-8	1	0.9	0.5
O=C(CCN1CCOCC1)N/N=C/c1cc(Br)cc(Br)c1O	63*	9	0.7	0.7	0.4
O=C(NCc1ccccc1)c1ccc2nc(-c3ccco3)c(-c3ccco3)nc2c1	46	22	1.3	1.2	0.5
COc1ccc(/C(O)=C/c2nc3ccccc3n(-c3ccccc3)c2=O)cc1	12	0	0.9	1	0.9
COCCCn1c(=S)[nH]c2c(sc3ccccc32)c1=O	64*	4	1.4	1.3	0.4
